Laboratory results taken from the M2OR odorant receptor database.
Where a chain is given by its changes, count along the chain named.

What was measured:
Settings in all cases: stereoisomer not certain
[1] = target: T1, OR6C65 (Homo sapiens) (UniProt A6NJZ3)
T1 sequence (whole entry): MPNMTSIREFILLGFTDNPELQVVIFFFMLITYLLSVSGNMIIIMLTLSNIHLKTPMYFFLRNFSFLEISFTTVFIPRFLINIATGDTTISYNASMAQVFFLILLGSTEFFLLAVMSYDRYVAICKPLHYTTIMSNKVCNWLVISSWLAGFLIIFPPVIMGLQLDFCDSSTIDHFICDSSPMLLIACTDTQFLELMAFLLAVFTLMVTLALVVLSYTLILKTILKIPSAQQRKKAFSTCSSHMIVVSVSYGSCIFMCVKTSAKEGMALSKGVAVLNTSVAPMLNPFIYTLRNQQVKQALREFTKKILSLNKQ
Outline: (§1)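 Each receptor–molecule pair is labelled responsive or non-responsive (inactive) according to whether the original authors judged the measured signal statistically different from baseline. The data were taken from the main text and supplementary material of published papers and checked for typos and inconsistencies. Assay methods differed by source, with transient luciferase assays in mammalian cell lines being common.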

[2] = target: T2, OR6C68 (Homo sapiens) (UniProt A6NDL8)
T2 sequence (whole entry): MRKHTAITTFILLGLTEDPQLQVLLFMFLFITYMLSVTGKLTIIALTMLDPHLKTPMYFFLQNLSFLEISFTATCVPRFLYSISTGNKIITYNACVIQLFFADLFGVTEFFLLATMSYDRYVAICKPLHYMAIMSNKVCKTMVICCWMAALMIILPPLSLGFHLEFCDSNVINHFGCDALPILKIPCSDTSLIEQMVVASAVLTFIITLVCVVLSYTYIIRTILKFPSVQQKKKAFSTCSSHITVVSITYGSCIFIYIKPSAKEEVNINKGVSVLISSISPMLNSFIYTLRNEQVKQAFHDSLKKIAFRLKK
Outline: as §1

[3] = target: T3, OR6C70 (Homo sapiens) (UniProt A6NIJ9)
T3 sequence (whole entry): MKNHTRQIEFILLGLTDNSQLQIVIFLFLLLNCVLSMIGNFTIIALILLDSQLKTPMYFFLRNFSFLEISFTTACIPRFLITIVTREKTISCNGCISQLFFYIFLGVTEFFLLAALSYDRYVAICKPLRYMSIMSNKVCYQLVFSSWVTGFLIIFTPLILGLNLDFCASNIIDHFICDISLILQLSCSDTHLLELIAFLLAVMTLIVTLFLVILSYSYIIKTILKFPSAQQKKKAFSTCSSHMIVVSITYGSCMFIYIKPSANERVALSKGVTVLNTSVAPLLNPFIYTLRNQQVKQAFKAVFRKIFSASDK
Outline: as §1

[4] = target: T4, OR6C74 (Homo sapiens) (UniProt A6NCV1)
T4 sequence (whole entry): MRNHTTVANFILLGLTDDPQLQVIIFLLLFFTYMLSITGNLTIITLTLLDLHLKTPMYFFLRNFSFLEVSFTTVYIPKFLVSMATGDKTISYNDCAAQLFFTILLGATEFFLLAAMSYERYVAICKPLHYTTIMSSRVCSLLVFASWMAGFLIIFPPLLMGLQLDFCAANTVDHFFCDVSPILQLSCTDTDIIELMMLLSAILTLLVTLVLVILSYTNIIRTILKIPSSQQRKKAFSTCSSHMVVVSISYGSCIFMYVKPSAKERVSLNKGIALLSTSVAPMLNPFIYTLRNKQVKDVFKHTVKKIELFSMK
Outline: as §1

[5] = target: T5, OR6C75 (Homo sapiens) (UniProt A6NL08)
T5 sequence (whole entry): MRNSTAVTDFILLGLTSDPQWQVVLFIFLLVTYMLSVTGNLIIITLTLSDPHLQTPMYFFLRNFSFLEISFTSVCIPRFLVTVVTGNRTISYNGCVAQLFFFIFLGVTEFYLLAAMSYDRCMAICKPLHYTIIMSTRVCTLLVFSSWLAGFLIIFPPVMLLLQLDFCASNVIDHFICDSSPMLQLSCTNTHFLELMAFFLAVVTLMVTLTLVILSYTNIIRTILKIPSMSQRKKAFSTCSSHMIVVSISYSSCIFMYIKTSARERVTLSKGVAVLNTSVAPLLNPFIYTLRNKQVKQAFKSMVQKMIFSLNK
Outline: as §1

[6] = target: T6, OR6C76 (Homo sapiens) (UniProt A6NM76)
T6 sequence (whole entry): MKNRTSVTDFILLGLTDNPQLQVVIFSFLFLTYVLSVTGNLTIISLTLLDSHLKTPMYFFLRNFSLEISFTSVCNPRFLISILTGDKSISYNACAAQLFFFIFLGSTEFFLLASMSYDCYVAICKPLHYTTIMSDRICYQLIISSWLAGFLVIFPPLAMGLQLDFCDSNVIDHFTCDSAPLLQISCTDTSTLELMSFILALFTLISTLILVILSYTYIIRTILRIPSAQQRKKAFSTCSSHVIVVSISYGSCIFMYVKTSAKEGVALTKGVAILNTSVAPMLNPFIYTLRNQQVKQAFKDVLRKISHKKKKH
Outline: as §1

[7] = target: T7, OR6F1 (Homo sapiens) (UniProt Q8NGZ6)
T7 sequence (whole entry): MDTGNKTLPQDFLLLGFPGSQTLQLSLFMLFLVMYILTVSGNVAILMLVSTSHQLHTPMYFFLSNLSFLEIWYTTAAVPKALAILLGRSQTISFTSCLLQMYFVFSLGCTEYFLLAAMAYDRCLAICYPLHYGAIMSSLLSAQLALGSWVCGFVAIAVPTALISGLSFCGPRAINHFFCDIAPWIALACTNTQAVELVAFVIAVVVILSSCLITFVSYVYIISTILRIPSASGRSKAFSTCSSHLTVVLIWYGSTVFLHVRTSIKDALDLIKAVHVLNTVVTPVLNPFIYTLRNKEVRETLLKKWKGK
Outline: as §1

[8] = target: T8, OR6J1 (Homo sapiens) (UniProt Q8NGC5)
T8 sequence (whole entry): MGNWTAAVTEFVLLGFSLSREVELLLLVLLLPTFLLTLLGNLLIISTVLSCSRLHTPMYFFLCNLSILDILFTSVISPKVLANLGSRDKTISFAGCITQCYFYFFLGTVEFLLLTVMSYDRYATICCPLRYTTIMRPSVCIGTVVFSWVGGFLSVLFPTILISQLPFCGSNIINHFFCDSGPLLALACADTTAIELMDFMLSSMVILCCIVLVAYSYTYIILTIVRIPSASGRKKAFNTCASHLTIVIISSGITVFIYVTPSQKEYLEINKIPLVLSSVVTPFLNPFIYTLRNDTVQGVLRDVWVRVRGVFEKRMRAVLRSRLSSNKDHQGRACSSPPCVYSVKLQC
Outline: as §1

[9] = target: T9, OR6K2 (Homo sapiens) (UniProt Q8NGY2)
T9 sequence (whole entry): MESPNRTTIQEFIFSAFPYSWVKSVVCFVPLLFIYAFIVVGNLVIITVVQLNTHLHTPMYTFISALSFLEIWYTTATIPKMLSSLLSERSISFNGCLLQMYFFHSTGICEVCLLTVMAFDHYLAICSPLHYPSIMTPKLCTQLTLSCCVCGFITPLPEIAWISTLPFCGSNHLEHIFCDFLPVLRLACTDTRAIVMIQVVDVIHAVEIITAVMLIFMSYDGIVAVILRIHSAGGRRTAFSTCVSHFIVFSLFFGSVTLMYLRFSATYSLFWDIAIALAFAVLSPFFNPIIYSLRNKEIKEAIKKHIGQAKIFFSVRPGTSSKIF
Outline: as §1

[10] = test system: T10, OR6K3
T10 sequence (whole entry): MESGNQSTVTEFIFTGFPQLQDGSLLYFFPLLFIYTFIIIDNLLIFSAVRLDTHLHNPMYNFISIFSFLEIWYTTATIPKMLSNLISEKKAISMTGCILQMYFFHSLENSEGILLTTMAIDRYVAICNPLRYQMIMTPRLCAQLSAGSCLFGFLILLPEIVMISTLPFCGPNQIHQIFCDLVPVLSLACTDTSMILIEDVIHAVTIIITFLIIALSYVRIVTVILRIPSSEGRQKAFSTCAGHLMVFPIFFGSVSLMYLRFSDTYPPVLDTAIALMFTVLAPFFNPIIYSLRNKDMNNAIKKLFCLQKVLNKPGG
Outline: as §1

[11] = target: T11, OR6K6 (Homo sapiens) (UniProt Q8NGW6)
T11 sequence (whole entry): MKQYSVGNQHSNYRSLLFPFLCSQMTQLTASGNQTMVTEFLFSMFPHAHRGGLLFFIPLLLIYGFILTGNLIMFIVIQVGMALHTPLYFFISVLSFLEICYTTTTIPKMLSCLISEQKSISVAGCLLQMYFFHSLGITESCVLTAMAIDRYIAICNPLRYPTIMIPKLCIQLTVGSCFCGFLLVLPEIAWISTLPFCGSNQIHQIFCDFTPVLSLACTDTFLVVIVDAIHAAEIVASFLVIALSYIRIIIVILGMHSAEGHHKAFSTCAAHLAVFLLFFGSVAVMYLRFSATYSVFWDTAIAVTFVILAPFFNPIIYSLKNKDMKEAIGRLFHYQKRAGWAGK
Outline: as §1

[12] = target: T12, OR6M1 (Homo sapiens) (UniProt Q8NGM8)
T12 sequence (whole entry): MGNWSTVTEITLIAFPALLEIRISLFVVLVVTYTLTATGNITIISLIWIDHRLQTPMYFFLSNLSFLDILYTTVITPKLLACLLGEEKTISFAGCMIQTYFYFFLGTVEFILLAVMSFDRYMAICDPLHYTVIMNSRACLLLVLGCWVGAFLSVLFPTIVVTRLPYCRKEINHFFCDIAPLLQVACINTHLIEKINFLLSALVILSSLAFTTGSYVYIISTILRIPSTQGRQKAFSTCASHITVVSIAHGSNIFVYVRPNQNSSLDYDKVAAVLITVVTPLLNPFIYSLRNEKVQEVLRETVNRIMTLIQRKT
Outline: as §1

[13] = test system: T13, OR6M1 R224C
T13 sequence (whole entry): T12 sequence (whole entry) with R224C
Outline: as §1

[14] = test system: T14, OR6M1 T276K
T14 sequence (whole entry): T12 sequence (whole entry) with T276K
Outline: as §1

[15] = target: T15, OR6N1 (Homo sapiens) (UniProt Q8NGY5)
T15 sequence (whole entry): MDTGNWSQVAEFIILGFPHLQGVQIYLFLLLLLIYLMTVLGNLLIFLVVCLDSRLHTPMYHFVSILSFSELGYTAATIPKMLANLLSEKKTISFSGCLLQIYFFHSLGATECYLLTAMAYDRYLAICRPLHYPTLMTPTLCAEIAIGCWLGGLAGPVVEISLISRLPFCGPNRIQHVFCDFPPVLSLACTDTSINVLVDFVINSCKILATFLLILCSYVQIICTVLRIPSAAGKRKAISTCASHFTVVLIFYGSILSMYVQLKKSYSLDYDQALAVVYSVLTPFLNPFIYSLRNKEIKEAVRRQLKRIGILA
Outline: as §1

[16] = target: T16, OR6N2 (Homo sapiens) (UniProt Q8NGY6)
T16 sequence (whole entry): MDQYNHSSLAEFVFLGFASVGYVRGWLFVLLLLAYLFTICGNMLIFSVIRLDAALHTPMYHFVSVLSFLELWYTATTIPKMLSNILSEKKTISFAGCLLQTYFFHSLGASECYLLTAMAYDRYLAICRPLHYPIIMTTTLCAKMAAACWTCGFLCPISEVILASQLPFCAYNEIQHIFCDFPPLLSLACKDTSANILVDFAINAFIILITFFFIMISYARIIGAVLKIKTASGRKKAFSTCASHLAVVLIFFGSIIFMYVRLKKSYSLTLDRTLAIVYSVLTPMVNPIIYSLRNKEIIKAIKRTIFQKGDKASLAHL
Outline: as §1

[17] = target: T17, OR6P1 (Homo sapiens) (UniProt Q8NGX9)
T17 sequence (whole entry): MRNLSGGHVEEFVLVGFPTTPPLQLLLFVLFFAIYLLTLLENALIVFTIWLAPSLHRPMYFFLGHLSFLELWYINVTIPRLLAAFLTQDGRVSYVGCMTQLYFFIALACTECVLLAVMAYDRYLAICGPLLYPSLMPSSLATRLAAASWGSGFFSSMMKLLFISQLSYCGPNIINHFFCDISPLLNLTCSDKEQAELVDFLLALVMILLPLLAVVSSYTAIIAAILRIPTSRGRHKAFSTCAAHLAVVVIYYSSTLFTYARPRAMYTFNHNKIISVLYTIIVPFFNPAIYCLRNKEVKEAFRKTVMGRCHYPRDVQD
Outline: as §1

[18] = target: T18, OR6Q1 (Homo sapiens) (UniProt Q8NGQ2)
T18 sequence (whole entry): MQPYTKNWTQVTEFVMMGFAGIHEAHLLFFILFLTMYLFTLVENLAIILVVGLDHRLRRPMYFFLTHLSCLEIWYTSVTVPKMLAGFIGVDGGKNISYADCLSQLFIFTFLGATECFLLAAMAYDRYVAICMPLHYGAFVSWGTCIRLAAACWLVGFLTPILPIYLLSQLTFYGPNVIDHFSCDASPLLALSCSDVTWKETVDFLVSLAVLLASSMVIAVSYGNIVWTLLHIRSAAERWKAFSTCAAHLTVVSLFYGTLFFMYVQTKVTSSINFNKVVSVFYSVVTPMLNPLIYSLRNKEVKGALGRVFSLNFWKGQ
Outline: as §1

Measured: odorant receptor agonist call;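 note: active if original authors judged signal statistically different from baseline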

CCCC(S)CCOC(C)=O (stereo unspecified)
inactive: all assays above

CCC1OC(C)=C(O)C1=O (stereo unspecified)
inactive: all assays above
